Tests used:
[1] = target: Cyclin-dependent kinase 4/cyclin D1 (Homo sapiens, UniProt P11802); assay: Inhibition of human recombinant CDK4/cyclin D1; assay type: protein-complex assay
How it was run: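 CDK4/CycD1 (human, baculovirus/Sf9, affinity-purified) with Rb-CTF as substrate. The radiometric FlashPlate assay held 1 µM [γ-33P]ATP in HEPES-NaOH pH 7.5 with 3 mM MgCl2 and 3 mM MnCl2.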

[2] = target: Serine/threonine-protein kinase B-raf (Homo sapiens, UniProt P15056, V600E); assay: Inhibition of human recombinant B-Raf-V600E mutant
How it was run: (§1)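 Human kinases expressed in Sf9 cells by baculovirus as GST or His fusions and affinity purified. Radiometric 33PanQinase assay: 60 mM HEPES-NaOH pH 7.5, 3 mM MgCl2, 3 mM MnCl2, 3 µM orthovanadate, 1.2 mM DTT, 1 µM [γ-33P]ATP, 50-400 ng enzyme, 1% DMSO; 30 °C, 80 min. Substrates: B-Raf-VE, MEK1 KM; CDK2/CycA, histone H1; CK2-A1, casein; COT, autophosphorylation. IC50 from 10 concentrations; 33Pi incorporation by scintillation.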

[3] = target: Mitogen-activated protein kinase kinase kinase 8 (Homo sapiens, UniProt P41279); assay: Inhibition of human recombinant COT; how it was run: as §1
[4] = target: Insulin receptor (Homo sapiens, UniProt P06213); assay: Inhibition of human recombinant INS-R
[5] = target: Focal adhesion kinase 1 (Homo sapiens, UniProt Q05397); assay: Inhibition of human recombinant FAK
[6] = target: Ephrin type-B receptor 4 (Homo sapiens, UniProt P54760); assay: Inhibition of human recombinant EPHB4
How it was run: (§2)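 Recombinant human tyrosine kinases (EPHB4, TIE2, VEGF-R2, VEGF-R3), expressed in Sf9 insect cells as GST- or His-fusions, with poly(Glu,Tyr) 4:1 as substrate. Conditions: 1 µM [γ-33P]ATP, pH 7.5 HEPES buffer with Mg/Mn, DTT and vanadate, 30 °C for 80 min, 1% DMSO. Ten concentrations were tested and IC50 came from scintillation counting of incorporated 33P.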

[7] = target: Receptor tyrosine-protein kinase erbB-2 (Homo sapiens, UniProt P04626); assay: Inhibition of human recombinant ERBB2
How it was run: (§3)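 Human kinases expressed in Sf9 cells via baculovirus as GST or His fusions and affinity purified. 33PanQinase assay in 60 mM HEPES-NaOH pH 7.5, 3 mM MgCl2, 3 mM MnCl2, 3 µM orthovanadate, 1.2 mM DTT, 1 µM [γ-33P]ATP, 1% DMSO; 30 °C, 80 min. Substrates: poly(Glu,Tyr) 4:1 for ERBB2, IGF1-R and SRC; poly(Ala,Glu,Lys,Tyr) 6:2:5:1 for FLT3. IC50 from 10 concentrations by scintillation counting.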

[8] = target: Cyclin-dependent kinase 2 (Homo sapiens, UniProt P24941); assay: Inhibition of human recombinant CDK2/cyclin A; how it was run: as §1
[9] = target: Proto-oncogene tyrosine-protein kinase Src (Homo sapiens, UniProt P12931); assay: Inhibition of human recombinant SRC; how it was run: as §3
[10] = target: Angiopoietin-1 receptor (Homo sapiens, UniProt Q02763); assay: Inhibition of human recombinant TIE2; how it was run: as §2
[11] = target: Vascular endothelial growth factor receptor 3 (Homo sapiens, UniProt P35916); assay: Inhibition of human recombinant VEGFR3; how it was run: as §2
[12] = target: Platelet-derived growth factor receptor beta (Homo sapiens, UniProt P09619); assay: Inhibition of human recombinant PDGFRbeta
[13] = target: Aurora kinase B (Homo sapiens, UniProt Q96GD4); assay: Inhibition of human recombinant Aurora B
How it was run: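 Aurora-A or Aurora-B, human cDNA expressed in Sf9 cells as tagged recombinant protein, phosphorylating Tetra(LRRWSLG). Reactions used 60 mM HEPES pH 7.5, Mg2+/Mn2+ (3 mM each), 1.2 mM DTT, vanadate and 1 µM [γ-33P]ATP, ran 80 min at 30 °C and were stopped with 2% H3PO4.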

[14] = target: T1, NUAK family SNF1-like kinase 1 (Homo sapiens, UniProt O60285); assay: Inhibition of human recombinant ARK5
T1 sequence (O60285 whole entry): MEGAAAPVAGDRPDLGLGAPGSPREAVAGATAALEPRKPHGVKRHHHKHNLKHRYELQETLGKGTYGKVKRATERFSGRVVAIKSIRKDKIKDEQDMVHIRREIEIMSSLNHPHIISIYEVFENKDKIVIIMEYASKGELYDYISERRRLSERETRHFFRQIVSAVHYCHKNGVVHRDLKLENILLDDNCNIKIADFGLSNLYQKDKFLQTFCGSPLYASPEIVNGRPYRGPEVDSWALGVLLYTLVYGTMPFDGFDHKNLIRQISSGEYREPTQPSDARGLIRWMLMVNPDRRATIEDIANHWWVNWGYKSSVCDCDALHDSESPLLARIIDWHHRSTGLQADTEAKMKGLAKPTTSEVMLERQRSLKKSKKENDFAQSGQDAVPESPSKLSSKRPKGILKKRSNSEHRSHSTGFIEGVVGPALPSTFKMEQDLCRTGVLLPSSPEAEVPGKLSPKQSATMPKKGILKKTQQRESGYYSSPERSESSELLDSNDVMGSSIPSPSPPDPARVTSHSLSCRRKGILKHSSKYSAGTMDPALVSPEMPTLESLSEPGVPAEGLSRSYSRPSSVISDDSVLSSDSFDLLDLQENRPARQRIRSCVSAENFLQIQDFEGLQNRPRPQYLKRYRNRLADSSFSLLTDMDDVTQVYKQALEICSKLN
How it was run: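 Human ARK5 made in Sf9 cells by baculovirus (GST- or His-tagged, affinity-purified) and read by autophosphorylation in a 33PanQinase radiometric assay. Buffer: 60 mM HEPES-NaOH pH 7.5, 3 mM MgCl2, 3 mM MnCl2, 3 µM orthovanadate, 1.2 mM DTT, PEG20000 and 1 µM [γ-33P]ATP.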

[15] = organism: Homo sapiens; assay: Antiangiogenic activity in VEGF-induced HLMEC assessed as sprouts per bead at 1.3 uM after 24 hrs by sprouting assay; assay type: functional
How it was run: (§4)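 HLMEC seeded on cytodex-3 microcarrier beads and embedded in 3D fibrinogen gel with 20 ng/mL VEGF plus compound at a final 1.3 or 2.6 µM (from 1 mM DMSO stock). Gel polymerised with 0.65 U/mL thrombin and overlaid with MCDB131, 5% FCS, 5% human serum and 200 U/mL Trasylol. Negative control: gel without growth factors. After 24 h, fixed in 1% PFA; sprouts per 50 beads counted microscopically. Triplicates per condition, n = 9 experiments.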

[16] = organism: Homo sapiens; assay: Antiangiogenic activity in VEGF-induced HLMEC assessed as number of sprouts per bead at 2.6 uM after 24 hrs by sprouting assay; assay type: functional; how it was run: as §4
[17] = organism: Homo sapiens; assay: Induction of apoptosis in HDMEC assessed as cleaved caspase 3 at 1.3 uM after 24 hrs; assay type: functional
How it was run: (§5)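 HDMEC incubated 24 h with compound. Adherent cells and supernatant harvested together, stained with an antibody to cleaved caspase-3, and analysed by FACS as percent apoptotic cells. Three independent repeats.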

[18] = organism: Homo sapiens; assay: Induction of apoptosis in HDMEC assessed as cleaved caspase 3 at 2.6 uM after 24 hrs; assay type: functional; how it was run: as §5

Focal adhesion kinase 1, sequence (Q05397 whole entry): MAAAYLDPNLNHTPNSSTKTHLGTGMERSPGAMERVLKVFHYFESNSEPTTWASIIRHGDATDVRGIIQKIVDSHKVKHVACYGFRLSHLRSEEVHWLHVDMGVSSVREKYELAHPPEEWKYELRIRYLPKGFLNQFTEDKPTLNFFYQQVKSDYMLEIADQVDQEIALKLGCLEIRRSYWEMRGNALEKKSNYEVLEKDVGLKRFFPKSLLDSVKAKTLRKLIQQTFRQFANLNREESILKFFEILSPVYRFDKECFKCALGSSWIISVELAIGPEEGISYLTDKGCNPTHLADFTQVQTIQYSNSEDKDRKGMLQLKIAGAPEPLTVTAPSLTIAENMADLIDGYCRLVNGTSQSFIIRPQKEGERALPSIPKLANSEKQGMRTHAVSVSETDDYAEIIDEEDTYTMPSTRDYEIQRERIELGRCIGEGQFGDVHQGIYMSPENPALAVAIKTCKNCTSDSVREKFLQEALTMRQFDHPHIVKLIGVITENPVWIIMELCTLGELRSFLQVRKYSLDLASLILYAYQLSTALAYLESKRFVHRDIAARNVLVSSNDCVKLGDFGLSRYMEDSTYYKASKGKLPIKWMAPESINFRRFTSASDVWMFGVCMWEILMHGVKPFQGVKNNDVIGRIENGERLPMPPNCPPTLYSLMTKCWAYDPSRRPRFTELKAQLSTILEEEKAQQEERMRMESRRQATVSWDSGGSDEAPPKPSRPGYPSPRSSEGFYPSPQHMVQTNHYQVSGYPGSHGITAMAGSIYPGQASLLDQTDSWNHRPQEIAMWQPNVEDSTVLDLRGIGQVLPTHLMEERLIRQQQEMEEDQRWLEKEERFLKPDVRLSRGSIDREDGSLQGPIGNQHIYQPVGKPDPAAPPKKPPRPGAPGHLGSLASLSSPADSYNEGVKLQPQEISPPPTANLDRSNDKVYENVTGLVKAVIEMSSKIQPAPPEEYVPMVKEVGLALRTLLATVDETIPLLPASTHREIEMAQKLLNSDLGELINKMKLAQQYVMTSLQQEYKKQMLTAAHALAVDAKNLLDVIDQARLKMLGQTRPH
Aurora kinase B, sequence (Q96GD4 whole entry): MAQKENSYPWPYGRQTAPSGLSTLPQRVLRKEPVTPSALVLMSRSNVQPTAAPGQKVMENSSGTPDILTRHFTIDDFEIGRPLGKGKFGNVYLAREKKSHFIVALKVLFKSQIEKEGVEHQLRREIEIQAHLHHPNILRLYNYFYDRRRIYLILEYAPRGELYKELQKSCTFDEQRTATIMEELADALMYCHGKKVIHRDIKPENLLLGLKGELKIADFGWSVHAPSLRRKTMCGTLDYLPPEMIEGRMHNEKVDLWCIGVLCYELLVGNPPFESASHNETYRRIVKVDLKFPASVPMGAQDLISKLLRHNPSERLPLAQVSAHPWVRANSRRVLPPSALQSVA
Cyclin-dependent kinase 4/cyclin D1, sequence (P11802 whole entry): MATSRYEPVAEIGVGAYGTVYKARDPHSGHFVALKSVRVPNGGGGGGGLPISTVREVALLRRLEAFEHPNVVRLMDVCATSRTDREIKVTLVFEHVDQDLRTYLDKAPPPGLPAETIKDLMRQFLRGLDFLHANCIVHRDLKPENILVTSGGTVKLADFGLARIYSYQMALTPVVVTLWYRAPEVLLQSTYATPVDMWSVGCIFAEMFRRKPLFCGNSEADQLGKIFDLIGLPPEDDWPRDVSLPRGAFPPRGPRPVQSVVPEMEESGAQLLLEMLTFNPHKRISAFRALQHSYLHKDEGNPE
Cyclin-dependent kinase 4/cyclin D1, sequence (P24385 whole entry, further chain): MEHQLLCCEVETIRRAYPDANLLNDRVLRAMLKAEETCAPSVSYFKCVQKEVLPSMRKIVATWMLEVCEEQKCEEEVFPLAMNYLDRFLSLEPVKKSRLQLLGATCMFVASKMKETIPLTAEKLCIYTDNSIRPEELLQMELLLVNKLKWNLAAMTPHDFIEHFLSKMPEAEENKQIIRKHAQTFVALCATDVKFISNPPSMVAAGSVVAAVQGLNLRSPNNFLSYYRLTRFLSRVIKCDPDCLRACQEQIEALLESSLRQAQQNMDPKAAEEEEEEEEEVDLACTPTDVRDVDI
Angiopoietin-1 receptor, sequence (Q02763 whole entry): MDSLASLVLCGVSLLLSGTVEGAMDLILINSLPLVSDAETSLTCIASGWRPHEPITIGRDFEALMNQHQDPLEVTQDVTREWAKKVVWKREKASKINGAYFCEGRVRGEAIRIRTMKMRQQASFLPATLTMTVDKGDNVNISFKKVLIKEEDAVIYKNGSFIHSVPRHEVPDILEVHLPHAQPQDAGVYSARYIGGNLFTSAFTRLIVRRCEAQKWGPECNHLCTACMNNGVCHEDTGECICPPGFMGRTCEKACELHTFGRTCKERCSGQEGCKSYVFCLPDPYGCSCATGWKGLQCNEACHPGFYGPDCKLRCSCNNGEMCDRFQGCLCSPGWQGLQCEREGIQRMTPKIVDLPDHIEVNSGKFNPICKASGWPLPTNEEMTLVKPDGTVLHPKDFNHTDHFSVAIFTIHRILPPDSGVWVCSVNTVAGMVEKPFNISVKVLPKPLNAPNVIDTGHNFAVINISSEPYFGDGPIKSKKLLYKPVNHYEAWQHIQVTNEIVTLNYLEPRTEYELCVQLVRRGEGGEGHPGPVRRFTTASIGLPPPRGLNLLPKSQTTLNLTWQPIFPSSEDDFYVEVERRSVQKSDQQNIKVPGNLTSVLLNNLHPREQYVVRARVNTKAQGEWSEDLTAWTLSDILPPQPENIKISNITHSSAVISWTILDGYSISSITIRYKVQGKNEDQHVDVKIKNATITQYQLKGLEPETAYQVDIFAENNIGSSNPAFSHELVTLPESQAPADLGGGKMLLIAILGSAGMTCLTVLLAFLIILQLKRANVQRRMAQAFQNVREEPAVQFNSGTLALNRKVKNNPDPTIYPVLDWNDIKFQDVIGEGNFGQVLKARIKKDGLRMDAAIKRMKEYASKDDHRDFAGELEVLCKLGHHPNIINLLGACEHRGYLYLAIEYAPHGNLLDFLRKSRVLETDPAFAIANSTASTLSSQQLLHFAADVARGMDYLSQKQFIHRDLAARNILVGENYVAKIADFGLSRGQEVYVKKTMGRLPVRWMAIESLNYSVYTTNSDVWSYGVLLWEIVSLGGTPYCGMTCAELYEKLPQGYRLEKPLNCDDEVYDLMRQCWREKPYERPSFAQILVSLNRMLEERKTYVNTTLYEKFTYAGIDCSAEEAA
Vascular endothelial growth factor receptor 3, sequence (P35916 whole entry): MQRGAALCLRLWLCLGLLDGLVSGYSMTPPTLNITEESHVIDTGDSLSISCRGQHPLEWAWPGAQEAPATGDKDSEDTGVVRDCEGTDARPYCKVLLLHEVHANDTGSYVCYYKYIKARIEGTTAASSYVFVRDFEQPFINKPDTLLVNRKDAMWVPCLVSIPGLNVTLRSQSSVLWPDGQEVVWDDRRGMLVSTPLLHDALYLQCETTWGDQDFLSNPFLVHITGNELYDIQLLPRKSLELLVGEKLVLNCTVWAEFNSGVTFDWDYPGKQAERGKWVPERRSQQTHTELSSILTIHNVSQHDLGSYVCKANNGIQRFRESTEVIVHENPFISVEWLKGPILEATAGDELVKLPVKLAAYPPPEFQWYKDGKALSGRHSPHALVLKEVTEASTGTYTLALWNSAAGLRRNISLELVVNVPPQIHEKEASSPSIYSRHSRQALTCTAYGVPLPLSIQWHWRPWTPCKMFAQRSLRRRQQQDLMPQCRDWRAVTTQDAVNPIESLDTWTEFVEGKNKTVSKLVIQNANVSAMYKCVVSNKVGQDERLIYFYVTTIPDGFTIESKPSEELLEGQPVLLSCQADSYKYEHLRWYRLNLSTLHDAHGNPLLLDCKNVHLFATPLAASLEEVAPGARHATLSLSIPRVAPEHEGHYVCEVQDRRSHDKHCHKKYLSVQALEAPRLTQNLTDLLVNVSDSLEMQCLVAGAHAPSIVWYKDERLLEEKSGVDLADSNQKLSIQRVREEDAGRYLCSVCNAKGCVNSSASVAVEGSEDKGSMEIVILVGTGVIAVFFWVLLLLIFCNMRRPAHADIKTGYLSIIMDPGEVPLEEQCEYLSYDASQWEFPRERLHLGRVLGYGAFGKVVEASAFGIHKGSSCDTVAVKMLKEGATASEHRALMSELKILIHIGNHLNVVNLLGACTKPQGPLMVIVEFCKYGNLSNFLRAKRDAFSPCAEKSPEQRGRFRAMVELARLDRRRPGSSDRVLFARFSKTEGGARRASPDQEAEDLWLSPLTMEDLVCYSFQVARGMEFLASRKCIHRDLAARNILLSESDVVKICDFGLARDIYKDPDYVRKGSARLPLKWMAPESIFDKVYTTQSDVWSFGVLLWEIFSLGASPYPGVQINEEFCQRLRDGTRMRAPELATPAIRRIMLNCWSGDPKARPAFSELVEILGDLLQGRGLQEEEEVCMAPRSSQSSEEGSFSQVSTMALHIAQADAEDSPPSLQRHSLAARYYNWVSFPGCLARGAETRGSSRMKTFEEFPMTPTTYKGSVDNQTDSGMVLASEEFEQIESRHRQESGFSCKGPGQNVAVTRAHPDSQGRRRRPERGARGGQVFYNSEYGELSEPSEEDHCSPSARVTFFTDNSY
Proto-oncogene tyrosine-protein kinase Src, sequence (P12931 2-536 limits assumed): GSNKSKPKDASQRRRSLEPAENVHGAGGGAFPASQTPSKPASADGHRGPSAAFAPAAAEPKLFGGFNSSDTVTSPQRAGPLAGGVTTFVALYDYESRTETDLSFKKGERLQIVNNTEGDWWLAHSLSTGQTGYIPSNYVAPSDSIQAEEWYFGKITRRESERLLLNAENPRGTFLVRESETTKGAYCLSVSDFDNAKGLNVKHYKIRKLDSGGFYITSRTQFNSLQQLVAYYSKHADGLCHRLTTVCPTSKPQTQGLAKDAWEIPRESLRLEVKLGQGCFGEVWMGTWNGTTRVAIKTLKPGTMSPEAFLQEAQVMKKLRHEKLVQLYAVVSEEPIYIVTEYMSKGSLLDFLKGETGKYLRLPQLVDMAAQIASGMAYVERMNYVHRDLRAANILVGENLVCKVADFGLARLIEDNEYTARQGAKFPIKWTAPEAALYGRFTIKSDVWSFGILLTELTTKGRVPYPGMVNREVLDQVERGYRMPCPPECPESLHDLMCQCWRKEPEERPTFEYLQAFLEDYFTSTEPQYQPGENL

SMILES | IC50 [9] | IC50 [10] | IC50 [11] | IC50 [13] | IC50 [14] | IC50 [1] | IC50 [2] | IC50 [3] | IC50 [4] | IC50 [5] | IC50 [6] | IC50 [7] | IC50 [8] | IC50 [12] | inhibition [15] | Activity [16] | Activity [17] | Activity [18]
COc1cc(C2=C(c3cn(COC(C)(C)C)c4ccccc34)CNC2=O)cc(OC)c1OC | 4.4 µM | 11 µM | 4.8 µM | 43 µM |  | 27 µM | 38 µM | 9.6 µM | 27 µM | 28 µM | 20 µM | 25 µM | 23 µM | 38 µM |  |  |  | 
COc1cc(C2=C(c3cn(C)c4ccccc34)C(=O)NC2)cc(OC)c1OC |  |  | 11 µM | 9.8 µM | 4.9 µM | 40 µM | 50 µM |  | 47 µM | 50 µM |  |  | 42 µM |  |  |  |  | 
COc1cc(C2=C(c3cn(CC(O)CO)c4ccccc34)CNC2=O)cc(OC)c1OC (configuration not stated) |  | 25 µM | 2.5 µM |  | 34 µM |  |  |  |  |  |  |  |  | 40 µM |  |  |  | 

Continued, in another order:

IC50 [9] | IC50 [10] | IC50 [11] | IC50 [13] | IC50 [14] | SMILES | IC50 [1] | IC50 [2] | IC50 [3] | IC50 [4] | IC50 [5] | IC50 [6] | IC50 [7] | IC50 [8] | IC50 [12] | inhibition [15] | Activity [16] | Activity [17] | Activity [18]
 |  | 8.7 µM | 4.9 µM | 2 µM | COc1ccc(C2=C(c3c[nH]c4ccccc34)C(=O)NC2)cc1 | 35 µM |  |  |  |  |  |  |  |  |  |  |  | 
41 µM | 34 µM | 9.4 µM | 2.1 µM | 1.8 µM | COc1cc(C2=C(c3c[nH]c4ccccc34)C(=O)NC2)cc(OC)c1OC | 30 µM |  |  |  |  |  |  |  |  | 34% | 2.56 |  | 
14 µM | 5.2 µM | 0.037 µM | 46 µM |  | COc1cc(C2=C(c3c[nH]c4ccccc34)CNC2=O)cc(OC)c1OC |  |  | 32 µM |  | 9.5 µM |  |  |  |  | 88% | 0.27 | 25% | 42.1%

Reference: ChEMBL document CHEMBL1157465, “Design, synthesis, and biological evaluation of novel 3-aryl-4-(1H-indole-3yl)-1,5-dihydro-2H-pyrrole-2-ones as vascular endothelial growth factor receptor (VEGF-R) inhibitors” (J Med Chem, 2008)
